High-throughput results from PubChem.
Yeast lifespan up: yeast lifespan extension; S. cerevisiae growth with nicotinamide, OD615; deaD strain in restrictive glucose medium; inhibition of the nicotinamide effect, % at 10 µM; 130,000 compounds, 0.68% hits; AID 775;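 active means inhibition above a set limit, placed 3 SD over the median of all compounds, cut at about 26% in these data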
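Buffer or medium: CSMM-D glucose medium, restrictive; test system: modified budding yeast, DeaD strain; compound: single dose 10 µM compound, 0.25% DMSO; schedule: culture preincubation 4 h, compound exposure 48 h, both 30 °C; detection: optical density (absorbance) at 615 nm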
Mdm2 ligase inh: Mdm2 E3 ligase (human) inhibition. 210,000 compounds, 0.11% hits. Q00987. signal enhancement, % at 5 µM. cell-based MDM2 ubiquitination luciferase reporter, 2 h; 0 = plate control, 100 = twice control, blank-subtracted;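 active means signal enhancement of 30% or more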;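 further: luminescence tracks abundance of the self-degrading MDM2-luciferase fusion protein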
Target sequence (Q00987 whole entry, looked up, the tested form may be a part): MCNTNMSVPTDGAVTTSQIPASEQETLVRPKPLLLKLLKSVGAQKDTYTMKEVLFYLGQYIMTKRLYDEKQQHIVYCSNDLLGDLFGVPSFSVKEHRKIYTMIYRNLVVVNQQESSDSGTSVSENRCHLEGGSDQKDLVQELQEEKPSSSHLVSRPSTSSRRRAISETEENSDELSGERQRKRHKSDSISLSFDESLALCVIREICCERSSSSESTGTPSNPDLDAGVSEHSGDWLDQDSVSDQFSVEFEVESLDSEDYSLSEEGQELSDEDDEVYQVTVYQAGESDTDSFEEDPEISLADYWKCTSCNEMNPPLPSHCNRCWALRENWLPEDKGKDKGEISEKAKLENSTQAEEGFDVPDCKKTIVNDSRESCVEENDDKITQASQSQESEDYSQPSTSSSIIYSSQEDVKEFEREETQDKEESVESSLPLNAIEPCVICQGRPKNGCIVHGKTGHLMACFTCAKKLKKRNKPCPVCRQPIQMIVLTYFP
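Material: stable MDM2–luciferase fusion reporter cells / Quantity: 2000 cells/well / Dosing: single 5 µM compound dose, 0.2% final DMSO / Buffer or medium: DMEM / Schedule: 4 h cell settling then 2 h compound exposure, 37 °C / Detection: luminescence with SteadyLite reagent, 15 min at room temperature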
Measles CPE: protection of cells from measles virus; protection (pct of control), % at 4 µM; Measles virus-infected cells, CPE protection, absorbance; 140,000 compounds, 1.5% hits; in the data active means protection mostly above about 24%, no sharp cut-off; inactive means mostly below about 26%
RAM network inh: yeast RAM network inhibition. 190,000 compounds, 1.8% hits. AID 868. S. cerevisiae dse1pr::URA3 reporter, 5-FOA growth OD615, 2 d; analog-sensitive cbk1-as2 kinase mutant strain. inhibition, % at 50 µM;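 active means inhibition above a set limit, 3 SD over mean compound inhibition, cut at about 8.4% in these data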;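 further: inhibition rescues growth on 5-FOA so higher OD means more RAM inhibition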
Yeast growth inh: chemicals that inhibit yeast BB579 growth in restrictive medium (lifespan-shortening candidates). AID 804. 140,000 compounds, 0.51% hits. inhibition, % at 10 µM. S. cerevisiae BB579 growth, OD615, 48 h;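 active means inhibition above a set limit, 3 SD over the mean compound inhibition, cut at about 44% in these data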
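controls = amphotericin B 10 µg/mL, positive | assay system = DeaD yeast strain BB579 | schedule = 48 h compound exposure at 30 °C after 4 h preincubation | detection = OD615 turbidity measurement | medium = restrictive CSMM-D medium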
INS promoter inh: TRM-6 insulin promoter activity inhibition; AID 1273; TRM-6 cells, insulin promoter-eGFP reporter, imaging; reporter expression induced with tamoxifen; inhibition, % at 2 µM; 130,000 compounds, 0.9% hits;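 active means inhibition above the mean plus 3 SD, with well images judged a real hit on visual review, cut at about 60% in these data, passing the limit was not always enough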
A number is an active result; – = inactive; ? = inconclusive; · = no result given. Most compounds without a hit are left out; they make up all but 4% or so of the library.

SMILES	Yeast lifespan up	Mdm2 ligase inh	Measles CPE	RAM network inh	Yeast growth inh	INS promoter inh
Cc1ccc(Cl)cc1N1CCN(C(=O)COc2ccc(S(=O)(=O)NC(C)C)cc2)CC1	–	–	56.2	–	–	·
O=C(CCn1cccc1)NCCc1ccc(Cl)cc1	–	–	–	–	–	–
CCCCC[C@H](O)/C=C/[C@H]1C=CC(=O)[C@@H]1C/C=C\CCCC(=O)O	–	·	–	–	–	–
COc1ccc(S(=O)(=O)N2CCN(c3cccc(C)c3C)CC2)cc1	–	–	–	8.4	–	·
Cc1n[nH]c(C)c1S(=O)(=O)N1CCN(C(=O)c2ccco2)CC1	–	–	–	–	–	·
CCSCc1nc2ccccn2c1Br	·	–	·	–	·	76.5
CCOC(=O)c1c(N)nn(C(=O)C(C)C)c1-c1ccc(OC)cc1	–	–	–	–	–	79
O=CN1CCCN(Cc2nc(-c3cccc(Cl)c3)no2)CC1	·	–	·	–	·	·
O=C(NCc1cccs1)C12CC3CC(CC(C3)C1)C2	·	–	·	–	·	82
Cc1ccc(S(=O)(=O)N(C)C)cc1NC(=S)NC(=O)C12CC3CC(CC(C3)C1)C2	–	–	–	–	–	–
CCOC(=O)CSC(C)C(=O)Nc1nnc(C(C)C)s1 (stereo not drawn)	–	–	–	–	–	·
CCOC(=O)NS(=O)(=O)c1ccc(CCNC(=O)c2cc(C)on2)cc1	–	–	–	–	–	–
CCOC(=O)CN1C(=O)C(Sc2n[nH]c(-c3ccccc3)n2)CCc2ccccc21 (stereo not drawn)	–	–	–	–	–	–
O=C(Nc1nc2ccccc2n1CCOc1ccc(Cl)cc1)c1ccco1	–	–	40.0	–	–	·
O=c1c(-c2ccc(Cl)cc2)[n+]([O-])c2ccccc2n1O	–	–	–	–	99.8	–
Cc1cc(-c2ccco2)c(C#N)c2nc3ccccc3n12	–	–	–	–	89	–
CCc1ccc(NC(=O)C(=O)NCCOc2ccccc2Cl)cc1	·	–	·	–	·	·
Fc1ccc2c(c1)/C(=N/Nc1ccccn1)CCS2	·	–	·	–	·	·
CN(C)c1ccc(/C=N/N=C(N)N)cc1[N+](=O)[O-]	·	–	·	–	·	·
Cc1ccc(N=Nc2ccc(O)c3ncccc23)cc1C	·	–	·	–	·	–
CNC(=O)N1c2ccccc2NC(=O)CC1C (stereo not drawn)	·	–	·	–	·	·
COc1ccccc1-c1nc(C#N)c(N2CCN(c3cccc(Cl)c3)CC2)o1	–	–	–	–	–	–
CCc1ccc(/C=N/NC(=S)NCCc2ccccc2)cc1	–	–	–	8.5	–	–
COc1cc(Cl)c(C)cc1NC(=O)CCCn1c(=O)oc2ccccc21	–	–	–	–	–	–
O=[N+]([O-])c1cccc(-c2nc(-c3cccs3)c(-c3cccs3)[nH]2)c1	–	–	–	–	–	–
SMILES	Yeast lifespan up	Mdm2 ligase inh	Measles CPE	RAM network inh	Yeast growth inh	INS promoter inh
O=C(NN1C(=O)c2ccccc2C1=O)C1C2CCCCC21 (stereo not drawn)	40.9	·	–	–	–	–
Cc1ccc2nc(-c3ccccn3)cc(C(=O)NC3CCN(C)CC3)c2c1	–	–	67	–	–	–
O=C(O)c1cccn1Cc1ccccc1F	–	–	44.0	–	–	·
COc1ccccc1CC(=O)Nc1ccc2nc(C)sc2c1	–	–	–	–	–	·
NS(=O)(=O)c1ccc(CCNC(=O)Nc2ccc(Cl)c(Cl)c2)cc1	–	–	–	11	–	·
O=C(Nc1cccc(F)c1)c1cc(S(=O)(=O)N2CCOCC2)cs1	·	–	·	–	·	·
CCCSc1nc2c(c(=O)n1CC)SC(C)C2 (stereo not drawn)	–	–	93	–	–	·
COCCNC(=S)N1CCc2cc(OC)c(OC)cc2C1COc1ccc(F)cc1 (stereo not drawn)	·	–	·	8.8	·	–
COc1ccc(/C=C2\CCCC(C(=O)C(F)(F)F)=C2O)cc1	–	–	–	10.0	–	–
O=C1CC(/C=C/c2ccncc2)=Nc2ccccc2N1	·	–	·	–	·	·
O=C(CSc1nc2ccccc2c(=O)n1Cc1ccco1)N1CCN(c2ccccc2)CC1	–	–	44.6	–	–	–
O=C(Cn1c(=O)oc2ccccc21)c1ccccc1	–	–	–	–	–	72.6
CCCCSc1nc(O)c(C2OC(=O)c3c2ccc(OC)c3OC)c(=O)n1C (stereo not drawn)	60.9	–	–	–	–	–
CC1CN(CC(=O)Nc2ccccc2Sc2ccccc2)CC(C)O1 (stereo not drawn)	26.9	–	–	–	–	–
O=C1c2ccccc2C(=O)N1CSc1nnnn1-c1ccccc1	–	–	–	–	–	–
CN(C(=O)C(Cl)Cl)C1CC2C=CC1C2 (stereo not drawn)	·	–	·	·	·	·
CCCC(=O)c1ccc2c(c1)OCCO2	–	–	–	–	–	–
C/C(Cl)=C/Cn1c(NCCN(C)C)nc2c1c(=O)n(C)c(=O)n2C	–	–	–	–	–	–
O=C(N/N=C/C1CC2CCC1C2)c1c[nH]c2ccccc12 (stereo not drawn)	·	–	·	–	·	·
CCCNC(=O)NC1C(NC(=O)NCCC)N(C)C(=O)N1C (stereo not drawn)	–	–	–	–	–	–
CC(C)n1c(=O)c2c(O)cc(=O)oc2c2ccccc21	63	–	–	–	–	–
CCOC(=O)c1c(NC(=O)COC)sc(C)c1C	·	–	–	–	–	?
CNC(=S)Nc1ccc(OCc2ccccc2)cc1	·	–	·	–	·	·
O=C(CSc1nc(-c2ccco2)cc(C(F)(F)F)n1)N1CCN(Cc2ccccc2)CC1	–	–	–	–	–	·
CCOC(=O)c1c(/N=C/c2cccc([N+](=O)[O-])c2O)sc(C)c1C	–	–	–	–	75.3	–
SMILES	Yeast lifespan up	Mdm2 ligase inh	Measles CPE	RAM network inh	Yeast growth inh	INS promoter inh
COc1ccccc1OCc1nnc(SCC(=O)c2cc(Cl)ccc2OC)o1	–	–	–	9.5	–	–
CC(C1CC1)N(Cc1ccccc1)C(=S)Nc1cccc(C(F)(F)F)c1 (stereo not drawn)	30.6	–	–	–	–	–
CCCOC(=O)c1ccc(O)c(OC)c1	·	45	·	–	·	·
CCO/C=C1/C(=O)N(Cc2ccccc2)C(=O)c2ccccc21	32.1	–	–	–	–	–
COc1ccccc1NC(=O)COC(=O)C12CC3CC(CC(Cl)(C3)C1)C2	·	–	·	11	·	–
CC(C)=CCN1CCN(Cc2cc(F)ccc2-n2nc(C)cc2C)CC1CCO (stereo not drawn)	·	–	·	–	·	–
Cc1c(Cl)c(C(F)(F)F)nn1CC(=O)NN	·	–	·	–	·	–
